Several values for one entry are separate records, joined by “and”; a condition that tells them apart may be missing. Equal entries are not always repeated.
Key:
Format in all cases: functional
[1] = test system: Rattus norvegicus; assay: Hypolipidemic activity in albino Wistar Royal Hart rat assessed as change in plasma triglyceride level at 120 mg/kg, po for 3 days
Summary of the method: (§1)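 Male albino Wistar Royal Hart rats (160–180 g) were kept 7 days on drug-free ground Purina Lab Chow, then grouped six per group. Compound was given orally, once daily, for 3 or 6 days. Controls received no compound. Rats were anesthetized with sodium hexobarbital and bled from the carotid artery. Serum (1.0 ml) went into 9.0 ml 2-propanol with zeolite-copper hydroxide/Lloyd reagent, shaken 1 h. Cholesterol and triglyceride were autoanalyzed on the same sample. Change is given as % of control.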

[2] = test system: Rattus norvegicus; assay: Hypolipidemic activity in albino Wistar Royal Hart rat assessed as change in plasma cholesterol level at 120 mg/kg, po for 3 days; summary of the method: as §1
[3] = test system: Rattus norvegicus; assay: Hypolipidemic activity in albino Wistar Royal Hart rat assessed as change in plasma cholesterol level at 60 mg/kg, po for 6 days; summary of the method: as §1
[4] = test system: Rattus norvegicus; assay: Hypolipidemic activity in albino Wistar Royal Hart rat assessed as change in plasma triglyceride level at 250 mg/kg, po for 3 days; summary of the method: as §1
[5] = test system: Rattus norvegicus; assay: Hypolipidemic activity in albino Wistar Royal Hart rat assessed as change in plasma cholesterol level at 250 mg/kg, po for 3 days; summary of the method: as §1
[6] = test system: Rattus norvegicus; assay: Hypolipidemic activity in albino Wistar Royal Hart rat assessed as change in plasma cholesterol level at 300 mg/kg, po for 6 days; summary of the method: as §1
[7] = test system: Rattus norvegicus; assay: Hypolipidemic activity in albino Wistar Royal Hart rat assessed as change in plasma triglyceride level at 300 mg/kg, po for 6 days; summary of the method: as §1
[8] = test system: Rattus norvegicus; assay: Hypolipidemic activity in albino Wistar Royal Hart rat assessed as change in plasma triglyceride level at 250 mg/kg, po for 6 days; summary of the method: as §1
[9] = test system: Rattus norvegicus; assay: Hypolipidemic activity in albino Wistar Royal Hart rat assessed as change in plasma cholesterol level at 250 mg/kg, po for 6 days; summary of the method: as §1
[10] = test system: Rattus norvegicus; assay: Hypolipidemic activity in albino Wistar Royal Hart rat assessed as change in plasma triglyceride level at 60 mg/kg, po for 3 days; summary of the method: as §1
[11] = test system: Rattus norvegicus; assay: Hypolipidemic activity in albino Wistar Royal Hart rat assessed as change in plasma cholesterol level at 30 mg/kg, po for 6 days; summary of the method: as §1
[12] = test system: Rattus norvegicus; assay: Hypolipidemic activity in albino Wistar Royal Hart rat assessed as change in plasma triglyceride level at 30 mg/kg, po for 6 days; summary of the method: as §1
[13] = test system: Rattus norvegicus; assay: Hypolipidemic activity in albino Wistar Royal Hart rat assessed as change in plasma cholesterol level at 60 mg/kg, po for 3 days; details: in the assay text read “for 6 days” for “for 3 days”; summary of the method: as §1
[14] = test system: Rattus norvegicus; assay: Hypolipidemic activity in albino Wistar Royal Hart rat assessed as change in plasma cholesterol level at 120 mg/kg, po for 6 days; summary of the method: as §1
[15] = test system: Rattus norvegicus; assay: Hypolipidemic activity in albino Wistar Royal Hart rat assessed as change in plasma triglyceride level at 60 mg/kg, po for 6 days; summary of the method: as §1
[16] = test system: Rattus norvegicus; assay: Hypolipidemic activity in albino Wistar Royal Hart rat assessed as change in plasma triglyceride level at 120 mg/kg, po for 6 days; summary of the method: as §1
[17] = in the assay text read “for 3 days” for “for 6 days”

CC(C)(OC(C)(C)C(=O)O)C(=O)O
Activity [1]: -32%
Activity [2]: 4%

CC(C)(O)C#CC(O)(c1ccccc1)c1ccc(Cl)cc1 (centres undefined)
Activity [1]: 3%
Activity [2]: 48%

CN1CCC(O)(CCC2(O)CCN(C)CC2)CC1
Activity [1]: 29%
Activity [2]: -4%

COC(=O)C(C)(C)OC1(C(=O)OC)CCCCC1
Activity [1]: 8%
Activity [2]: -8%

CC1(C)CN(Cc2ccccc2)CC(C)(C)O1
Activity [1]: 9%
Activity [2]: -14%

OC1(CCC(O)(c2ccccc2)c2ccccc2)CCCCC1
Activity [1]: 74%
Activity [2]: -5%

CC1(C)C=CC(C)(c2ccccc2)O1 (centres undefined)
Activity [1]: 27%
Activity [2]: -7%

CN1CCC(O)(/C=C\C(C)(C)O)CC1.Cl
Activity [1]: -10%
Activity [2]: -4%

COC(=O)C(C)(C)OC(C)(C(=O)OC)c1ccc(Cl)cc1 (centres undefined)
Activity [1]: 9%
Activity [2]: 29%

CN1CCC(O)(C#CC2(O)CCN(C)CC2)CC1
Activity [1]: 43%
Activity [2]: 19%

CC1(C)CN(Cc2ccc(Cl)cc2)CC(c2ccccc2)(c2ccccc2)O1
Activity [1]: -45%
Activity [2]: 12%

CC(C)(OC(C(=O)O)(c1ccccc1)c1ccccc1)C(=O)O
Activity [1]: 8%
Activity [2]: -11%

CC1(C)CN(Cc2ccccc2)CC(c2ccccc2)(c2ccccc2)O1.Cl
Activity [1]: -15%
Activity [2]: 0%

CC1(C)OC(c2ccncc2)(c2ccc(Cl)cc2)C2OC21 (centres undefined)
Activity ([3]; 60 mg/kg): -8% and -6%

CC1(C)OC(C)(C)C(=O)N(Cc2ccc(Cl)cc2)C1=O
Activity [1]: 50%
Activity [2]: -3%

CN1CCC(O)(/C=C\C2(O)CCN(C)CC2)CC1
Activity [4]: -28%
Activity [5]: -17%

CCOC(=O)C(C)(C)Oc1ccc(Cl)cc1 [CLOFIBRATE]
Activity [6]: -34%
Activity [7]: -49%

CC(=O)N1CCC2(CC1)CCC(C)(C)O2
Activity [8]: -39%
Activity [9]: -11%

CC1(C)OC(c2ccccc2)(c2ccc(Cl)cc2)C2OC21 (centres undefined)
Activity ([2]; 120 mg/kg): -11% and -12%

CC(=O)N1CCC(O)(/C=C\C(C)(C)O)CC1
Activity [1]: 92%
Activity [2]: 21%

CC1(C)C=CC(c2ccccc2)(c2ccc(Cl)cc2)O1 (centres undefined)
Activity [3, 17]: -11%
Activity [10]: -17%

CC1(C)CN(Cc2ccc(Cl)cc2)CC(C)(C)O1
Activity [1]: -10%
Activity [2]: -3%

CC1(C)OC(c2ccccc2)(c2ccc(Cl)cc2)C(=O)N(Cc2ccccc2)C1=O (centres undefined)
Activity [8]: -4%
Activity [9]: -7%

CC1(C)OC(C)(C)C(=O)N(Cc2ccccc2)C1=O
Activity [1]: 51%
Activity [2]: 35%

CC1(C)OC(C)(c2ccccc2)C2OC21 (centres undefined)
Activity [8]: -6%
Activity [9]: -11%

O=C(c1ccccc1)N1CCC(O)(/C=C\C2(O)CCN(C(=O)c3ccccc3)CC2)CC1
Activity [1]: 27%
Activity [2]: -3%

CN1CCC(OC(=O)C(Oc2ccc(Cl)cc2)Oc2ccc(Cl)cc2)CC1 [LIFIBRATE]
Activity [11]: -30%
Activity [12]: -50%

COC(=O)C(C)(C)OC(C)(C(=O)OC)c1ccccc1 (centres undefined)
Activity [1]: -3%
Activity [2]: 0%

CC1(C)OC(c2ccccc2)(c2ccccc2)C(=O)N(Cc2ccc(Cl)cc2)C1=O
Activity [1]: -16%
Activity [2]: -9%

CC1(C)OC(c2ccccc2)(c2ccccc2)C(=O)N(c2ccccc2)C1=O
Activity [1]: 8%
Activity [2]: -6%

CC(=O)N1CCC(O)(CCC(C)(C)O)CC1
Activity [1]: -22%
Activity [2]: -7%

CC(C)(O)C#CC(O)(c1ccncc1)c1ccc(Cl)cc1 (centres undefined)
Activity [1]: 34%
Activity [2]: 30%

CC1(C)OC(c2ccccc2)(c2ccc(Cl)cc2)/C(=N\O)C1=O (centres undefined)
Activity [1]: -29%
Activity [2]: -6%

CC(C)(CNCc1ccc(Cl)cc1)OC(C)(C)CNCc1ccc(Cl)cc1.Cl
Activity [13]: -25%
Activity [14]: -15%
Activity [15]: -9%
Activity [8]: -77%
Activity [9]: -7%
Activity [16]: -64%

CC(OC1(C(=O)O)CCCCC1)(C(=O)O)c1ccccc1 (centres undefined)
Activity [1]: -2%
Activity [2]: 28%

CC(C)(O)C#CC(C)(O)c1ccc(Cl)cc1 (centres undefined)
Activity [1]: 6%
Activity [2]: 11%

CC1(C)OC(c2ccccc2)(c2ccccc2)C(=O)N(Cc2ccccc2)C1=O
Activity [3, 17]: -9%
Activity [10]: -7%

CN1CCC(O)(C#CC(C)(C)O)CC1
Activity [1]: 86%
Activity [2]: 20%

CC1(C)C=CC(c2ccncc2)(c2ccc(Cl)cc2)O1 (centres undefined)
Activity [1]: -65%
Activity [2]: 32%

CC1(C)OC(c2ccccc2)(c2ccccc2)/C(=N\O)C1=O
Activity [1]: -19%
Activity [2]: -6%

CC(C)(OC(C(=O)O)(c1ccccc1)c1ccc(Cl)cc1)C(=O)O (centres undefined)
Activity [1]: 33%
Activity [2]: 6%
